Laboratory results taken from ChEMBL document CHEMBL4715780, “Biological evaluation of tetracationic compounds based on two 1,4-diazabicyclo[2.2.2]octane moieties connected by different linkers” (Bioorg Med Chem, 2016).

Columns and labels:
[1] = test system: Staphylococcus aureus; assay: Bactericidal activity against […] Staphylococcus aureus ATCC 25923 assessed as colony forming unit at 5 ug/ml measured at 8 hrs by time kill assay (reference value: 2.7 x 10^8 CFU/ml); assay type: functional; settings: dose 5 µg/ml
How it was run: (§1)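 S. aureus overnight culture was adjusted in MHB to ~8 × 10⁵ CFU/mL. Compound was added and the mixture incubated at 37 °C with shaking (580 rpm) for 22 h. Aliquots were plated for colony counts at 2, 4, 6, 8 and 22 h, with a quantification limit of 100 CFU/mL. Runs were done in triplicate.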

[2] = test system: Proteus vulgaris; assay: Antibacterial activity against Proteus vulgaris ATCC 6380 assessed as bacterial growth inhibition by CLSI protocol based serial microdilution method; assay type: functional
[3] = Selectivity index, ratio of CC50 for HEK293T cells assessed as reduction in cell viability measured after 24 hrs by MTT assay to MIC for Enterococcus faecalis ATCC 51299 assessed as bacterial growth inhibition by CLSI protocol based serial microdilution method; assay type: toxicity; settings: human, read-out: Selectivity Index
[4] = test system: Pseudomonas aeruginosa; assay: Bactericidal activity against Pseudomonas aeruginosa ATCC 9027 assessed as reduction in colony forming unit at 5 ug/ml measured at 22 hrs by time kill assay relative to control; assay type: functional; design: scale not given: the % may be the effect or the level left; settings: dose 5 µg/ml
How it was run: (§2)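 Overnight Pseudomonas aeruginosa culture adjusted in Mueller–Hinton broth to about 2.5 × 10⁵ CFU/mL. Compound added at 2.5, 5 or 10 µg/mL, then incubated at 37 °C with shaking (580 rpm) for 22 h. Viable colonies counted on plates at 2, 4, 6, 8 and 22 h. Quantification limit 100 CFU/mL; triplicate.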

[5] = test system: Staphylococcus aureus; assay: Antibacterial activity against […] Staphylococcus aureus ATCC 25923 assessed as bacterial growth inhibition by CLSI protocol based serial microdilution method; assay type: functional
[6] = test system: Pseudomonas aeruginosa; assay: Bactericidal activity against Pseudomonas aeruginosa ATCC 9027 assessed as reduction in colony forming unit at 2.5 ug/ml measured at 22 hrs by time kill assay relative to control; assay type: functional; design: scale not given: the % may be the effect or the level left; settings: dose 2.5 µg/ml; how it was run: as §2
[7] = test system: Staphylococcus aureus; assay: Antibacterial activity against methicillin-resistant Staphylococcus aureus CEMTC 1732 assessed as concentration required to inhibit visible growth by CLSI protocol based serial microdilution method; assay type: functional
[8] = test system: Pseudomonas aeruginosa; assay: Bactericidal activity against Pseudomonas aeruginosa ATCC 9027 assessed as colony forming unit at 10 ug/ml measured at 8 hrs by time kill assay (reference value: 2.7 x 10^8 CFU/ml); assay type: functional; settings: dose 10 µg/ml; how it was run: as §2
[9] = test system: Pseudomonas aeruginosa; assay: Bactericidal activity against Pseudomonas aeruginosa ATCC 9027 assessed as reduction in colony forming unit at 10 ug/ml measured at 8 hrs by time kill assay relative to control; assay type: functional; design: scale not given: the % may be the effect or the level left; settings: dose 10 µg/ml; how it was run: as §2
[10] = test system: Candida albicans; assay: Antifungal activity against Candida albicans CEMTC 34 assessed as concentration required to inhibit visible growth by CLSI protocol based serial microdilution method; assay type: functional
How it was run: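 Candida albicans grown in Sabouraud dextrose broth with two-fold serial compound dilutions from water stocks; final inoculum about 5 × 10⁵ CFU/mL. Incubated at 37 °C with orbital shaking (580 rpm). MIC is the lowest concentration preventing growth, by absorbance at 595 nm. MFC is the lowest concentration with no visible growth. Duplicates in two separate experiments.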

[11] = Cytotoxicity against HEK293T cells assessed as reduction in cell viability measured after 24 hrs by MTT assay; assay type: cell-based, HEK-293T; settings: human
How it was run: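 HEK293T or MCF-7 cells in IMDM with 10% FBS, seeded at 20,000 per well and grown overnight. Compounds at […] in fresh medium for 24 h at 37 °C, 5% CO₂. MTT then added for 4 h, precipitate dissolved overnight in SDS-HCl, absorbance read at 570 nm. Viability expressed relative to untreated cells, giving CC₅₀. Duplicate wells, at least two independent repeats.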

[12] = test system: Pseudomonas aeruginosa; assay: Bactericidal activity against Pseudomonas aeruginosa ATCC 9027 assessed as colony forming unit at 2.5 ug/ml measured at 2 hrs by time kill assay (reference value: 3.6 x 10^5 CFU/ml); assay type: functional; settings: dose 2.5 µg/ml; how it was run: as §2
[13] = test system: Pseudomonas aeruginosa; assay: Bactericidal activity against Pseudomonas aeruginosa ATCC 9027 assessed as colony forming unit at 5 ug/ml measured at 6 hrs by time kill assay (reference value: 10^8 CFU/ml); assay type: functional; settings: dose 5 µg/ml; how it was run: as §2
[14] = test system: Pseudomonas aeruginosa; assay: Antibacterial activity against Pseudomonas aeruginosa ATCC 9027 assessed as concentration required to inhibit visible growth by CLSI protocol based serial microdilution method; assay type: functional
[15] = test system: Staphylococcus aureus; assay: Bactericidal activity against […] Staphylococcus aureus ATCC 25923 assessed as colony forming unit at 2.5 ug/ml measured at 6 hrs by time kill assay (reference value: 1.2 x 10^6 CFU/ml); assay type: functional; settings: dose 2.5 µg/ml; how it was run: as §1
[16] = test system: Pseudomonas aeruginosa; assay: Bactericidal activity against Pseudomonas aeruginosa ATCC 9027 assessed as colony forming unit at 10 ug/ml measured at 2 hrs by time kill assay (reference value: 3.6 x 10^5 CFU/ml); assay type: functional; settings: dose 10 µg/ml; how it was run: as §2
[17] = test system: Pseudomonas aeruginosa; assay: Bactericidal activity against Pseudomonas aeruginosa ATCC 9027 assessed as reduction in colony forming unit at 10 ug/ml measured at 6 hrs by time kill assay relative to control; assay type: functional; design: scale not given: the % may be the effect or the level left; settings: dose 10 µg/ml; how it was run: as §2
[18] = test system: Pseudomonas aeruginosa; assay: Antibacterial activity against Pseudomonas aeruginosa ATCC 9027 assessed as bacterial growth inhibition by CLSI protocol based serial microdilution method; assay type: functional
[19] = Selectivity index, ratio of CC50 for HEK293T cells assessed as reduction in cell viability measured after 24 hrs by MTT assay to MIC for Salmonella enterica ATCC 14028 assessed as bacterial growth inhibition by CLSI protocol based serial microdilution method; assay type: toxicity; settings: human, read-out: Selectivity Index
[20] = Selectivity index, ratio of CC50 for HEK293T cells assessed as reduction in cell viability measured after 24 hrs by MTT assay to MIC for Staphylococcus aureus ATCC 25923 assessed as bacterial growth inhibition by CLSI protocol based serial microdilution method; assay type: toxicity; settings: human, read-out: Selectivity Index
[21] = Selectivity index, ratio of CC50 for HEK293T cells assessed as reduction in cell viability measured after 24 hrs by MTT assay to MIC for Proteus vulgaris ATCC 6380 assessed as bacterial growth inhibition by CLSI protocol based serial microdilution method; assay type: toxicity; settings: human, read-out: Selectivity Index
[22] = test system: Pseudomonas aeruginosa; assay: Bactericidal activity against Pseudomonas aeruginosa ATCC 9027 assessed as colony forming unit at 10 ug/ml measured at 6 hrs by time kill assay (reference value: 10^8 CFU/ml); assay type: functional; settings: dose 10 µg/ml; how it was run: as §2
[23] = test system: Pseudomonas aeruginosa; assay: Bactericidal activity against Pseudomonas aeruginosa ATCC 9027 assessed as colony forming unit at 10 ug/ml measured at 22 hrs by time kill assay (reference value: 1.7 x 10^9 CFU/ml); assay type: functional; settings: dose 10 µg/ml; how it was run: as §2
[24] = test system: Staphylococcus aureus; assay: Bactericidal activity against […] Staphylococcus aureus ATCC 25923 assessed as colony forming unit at 1.25 ug/ml measured at 22 hrs by time kill assay (reference value: 2.9 x 10^9 CFU/ml); assay type: functional; settings: dose 1.25 µg/ml; how it was run: as §1
[25] = test system: Citrobacter freundii; assay: Antibacterial activity against Citrobacter freundii ATCC 8090 assessed as bacterial growth inhibition by CLSI protocol based serial microdilution method; assay type: functional
[26] = test system: Pseudomonas aeruginosa; assay: Bactericidal activity against Pseudomonas aeruginosa ATCC 9027 assessed as reduction in colony forming unit at 5 ug/ml measured at 4 hrs by time kill assay relative to control; assay type: functional; design: scale not given: the % may be the effect or the level left; settings: dose 5 µg/ml; how it was run: as §2
[27] = Selectivity index, ratio of CC50 for HEK293T cells assessed as reduction in cell viability measured after 24 hrs by MTT assay to MIC for Escherichia coli ATCC 25922 assessed as bacterial growth inhibition by CLSI protocol based serial microdilution method; assay type: toxicity; settings: human, read-out: Selectivity Index

| Structure (SMILES) | Activity [1] | MIC [2] | selectivity ratio at 24 h [3] | Activity [4] | MIC [5] | Activity [6] | MBC [7] | Activity [8] | Activity [9] | MFC [10] | CC50 at 24 h [11] | Activity [12] | Activity [13] | MBC [14] | Activity [15] | Activity [16] | Activity [17] | MIC [18] | selectivity ratio at 24 h [19] | selectivity ratio at 24 h [20] | also measured |
| --- | --- | --- | --- | --- | --- | --- | --- | --- | --- | --- | --- | --- | --- | --- | --- | --- | --- | --- | --- | --- | --- |
| CCCCCCCCCCCC[N+]12CC[N+](CCC[N+]34CC[N+](CCCCCCCCCCCC)(CC3)CC4)(CC1)CC2 | <100 CFU/ml | 100 µg/mL | 4 | >=99.9% | 0.3 µg/mL | >=99.9% | 1 µg/mL | <100 CFU/ml | >=99.9% | 6.3 µg/mL | 6.5 µg/mL | 330 CFU/ml | <100 CFU/ml | 3.1 µg/mL | <100 CFU/ml | <100 CFU/ml | >=99.9% | 1.6 µg/mL | 4 | 22 | selectivity ratio at 24 h [21]: < 1; Activity [22]: <100 CFU/ml; Activity [23]: <100 CFU/ml; Activity [24]: <100 CFU/ml; MIC [25]: 1.6 µg/mL; Activity [26]: >=99.9%; selectivity ratio at 24 h [27]: 4 |
| CCCCCCCCCCCC[N+]12CC[N+](Cc3ccccc3C[N+]34CC[N+](CCCCCCCCCCCC)(CC3)CC4)(CC1)CC2 | <100 CFU/ml | 100 µg/mL | 5 | >=99.9% | 0.6 µg/mL | >=99.9% | 1 µg/mL | <100 CFU/ml | >=99.9% | 6.3 µg/mL | 4 µg/mL | 6800 CFU/ml | <100 CFU/ml | 3.1 µg/mL | <100 CFU/ml | <100 CFU/ml | >=99.9% | 1.6 µg/mL | 3 | 7 | selectivity ratio at 24 h [21]: < 1; Activity [22]: <100 CFU/ml; Activity [23]: <100 CFU/ml; Activity [24]: <100 CFU/ml; MIC [25]: 1.6 µg/mL; Activity [26]: >=99.9%; selectivity ratio at 24 h [27]: 3 |
